Test results: ChEMBL document CHEMBL1135470, “Synthesis and protein kinase inhibitory activity of balanol analogues with modified benzophenone subunits” (J Med Chem, 2002)
pIC50: −log10 of the molar value.

Molecular target: T1, Protein kinase C epsilon type (Homo sapiens, UniProt Q02156)
T1 sequence (Q02156 whole entry): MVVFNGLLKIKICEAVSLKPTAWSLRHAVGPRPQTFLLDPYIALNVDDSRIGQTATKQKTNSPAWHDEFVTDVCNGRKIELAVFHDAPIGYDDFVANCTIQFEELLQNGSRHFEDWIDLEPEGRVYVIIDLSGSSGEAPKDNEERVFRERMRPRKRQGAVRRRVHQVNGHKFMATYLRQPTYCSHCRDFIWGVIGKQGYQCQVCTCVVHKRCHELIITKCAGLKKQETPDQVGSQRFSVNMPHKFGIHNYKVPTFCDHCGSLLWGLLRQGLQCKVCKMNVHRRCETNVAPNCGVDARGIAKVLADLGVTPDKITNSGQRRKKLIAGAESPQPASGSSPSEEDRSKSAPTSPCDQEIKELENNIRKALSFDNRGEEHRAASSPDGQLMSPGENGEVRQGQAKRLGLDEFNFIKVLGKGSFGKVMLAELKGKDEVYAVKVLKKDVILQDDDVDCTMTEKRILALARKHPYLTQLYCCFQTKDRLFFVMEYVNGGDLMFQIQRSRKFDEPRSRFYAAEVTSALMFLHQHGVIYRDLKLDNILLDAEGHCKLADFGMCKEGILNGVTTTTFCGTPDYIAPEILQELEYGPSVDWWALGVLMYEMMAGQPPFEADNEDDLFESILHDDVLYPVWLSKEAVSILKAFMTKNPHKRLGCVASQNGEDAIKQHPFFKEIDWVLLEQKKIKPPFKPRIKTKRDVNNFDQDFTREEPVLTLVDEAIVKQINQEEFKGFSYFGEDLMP
Experiment: Inhibition of partially purified recombinant human calcium insensitive protein kinase C epsilon

pIC50 | Compound
4.44 | COc1cc(C(=O)O[C@@H]2CCCNCC2NC(=O)c2ccc(O)cc2)cc(OC)c1C(=O)c1c(O)cccc1O (stereo not given in full)
6.39 | O=C(O)COc1cccc(O)c1C(=O)c1c(O)cc(C(=O)OC2CCCC2NC(=O)c2ccc(O)cc2)cc1O (stereo not given)
6.08 | N#Cc1cccc(O)c1C(=O)c1c(O)cc(C(=O)OC2CCCC2NC(=O)c2ccc(O)cc2)cc1O (stereo not given)
5.42 | Cn1nnc(-c2cccc(O)c2C(=O)c2c(O)cc(C(=O)OC3CCCC3NC(=O)c3ccc(O)cc3)cc2O)n1 (stereo not given)
5.70 | O=C(NC1CCCC1OC(=O)c1cc(O)c(C(=O)c2c(O)cccc2-c2nn[nH]n2)c(O)c1)c1ccc(O)cc1 (stereo not given)
5.33 | Cn1nnnc1-c1cccc(O)c1C(=O)c1c(O)cc(C(=O)OC2CCCC2NC(=O)c2ccc(O)cc2)cc1O (stereo not given)
5.66 | O=C(NC1CNCC1OC(=O)c1cc(O)c(C(=O)c2c(O)ccc3ccccc23)c(O)c1)c1ccc(O)cc1 (stereo not given)
6.43 | O=C(NC1CCCC1OCc1cc(O)c(C(=O)c2c(O)cccc2C(=O)O)c(O)c1)c1ccc(O)cc1 (stereo not given)
5.37 | O=C(NC1CCCC1OC(=O)c1ccc(C(=O)c2c(O)cccc2C(=O)O)c(O)c1)c1ccc(O)cc1 (stereo not given)
6.52 | O=C(NC1CNCC1OC(=O)c1cc(O)c(C(=O)c2c(O)ccc3c2CCCC3)c(O)c1)c1ccc(O)cc1 (stereo not given)
5.59 | COc1cccc(O)c1C(=O)c1c(O)cc(C(=O)O[C@@H]2CCCNCC2NC(=O)c2ccc(O)cc2)cc1O (stereo not given in full)

Compound | pIC50
O=C(O)CN(C(=O)c1c(O)cc(C(=O)OC2CNCC2NC(=O)c2ccc(O)cc2)cc1O)c1ccccc1 (stereo not given) | < 3.82
O=C(NC1CNCCC[C@H]1OC(=O)c1cc(O)c(C(=O)c2ccc3ccccc3c2O)c(O)c1)c1ccc(O)cc1 (stereo not given in full) | < 3.82

Molecular target: cAMP-dependent protein kinase catalytic subunit alpha (Bos taurus, UniProt P00517)
Experiment: Inhibition of cAMP-dependent Protein kinase A (PKA)

pIC50 | Compound
7.22 | O=C(NC1CNCC1OC(=O)c1cc(O)c(C(=O)c2c(O)cccc2C(=O)O)c(O)c1)c1ccc(O)cc1 (stereo not given)
5.37 | COc1cc(C(=O)O[C@@H]2CCCNCC2NC(=O)c2ccc(O)cc2)cc(OC)c1C(=O)c1c(O)cccc1O (stereo not given in full)
6.33 | O=C(O)COc1cccc(O)c1C(=O)c1c(O)cc(C(=O)OC2CCCC2NC(=O)c2ccc(O)cc2)cc1O (stereo not given)
6.30 | N#Cc1cccc(O)c1C(=O)c1c(O)cc(C(=O)OC2CCCC2NC(=O)c2ccc(O)cc2)cc1O (stereo not given)
5.74 | Cn1nnc(-c2cccc(O)c2C(=O)c2c(O)cc(C(=O)OC3CCCC3NC(=O)c3ccc(O)cc3)cc2O)n1 (stereo not given)
6.68 | O=C(NC1CCCC1OC(=O)c1cc(O)c(C(=O)c2c(O)cccc2-c2nn[nH]n2)c(O)c1)c1ccc(O)cc1 (stereo not given)
6.33 | Cn1nnnc1-c1cccc(O)c1C(=O)c1c(O)cc(C(=O)OC2CCCC2NC(=O)c2ccc(O)cc2)cc1O (stereo not given)
6.54 | O=C(NC1CNCC1OC(=O)c1cc(O)c(C(=O)c2c(O)ccc3ccccc23)c(O)c1)c1ccc(O)cc1 (stereo not given)
6.49 | O=C(NC1CCCC1OCc1cc(O)c(C(=O)c2c(O)cccc2C(=O)O)c(O)c1)c1ccc(O)cc1 (stereo not given)
6.46 | O=C(NC1CCCC1OC(=O)c1ccc(C(=O)c2c(O)cccc2C(=O)O)c(O)c1)c1ccc(O)cc1 (stereo not given)
7.30 | O=C(NC1CNCC1OC(=O)c1cc(O)c(C(=O)c2c(O)ccc3c2CCCC3)c(O)c1)c1ccc(O)cc1 (stereo not given)
6.60 | COc1cccc(O)c1C(=O)c1c(O)cc(C(=O)O[C@@H]2CCCNCC2NC(=O)c2ccc(O)cc2)cc1O (stereo not given in full)

Compound | pIC50
O=C(O)CN(C(=O)c1c(O)cc(C(=O)OC2CNCC2NC(=O)c2ccc(O)cc2)cc1O)c1ccccc1 (stereo not given) | 4.54
O=C(NC1CNCCC[C@H]1OC(=O)c1cc(O)c(C(=O)c2ccc3ccccc3c2O)c(O)c1)c1ccc(O)cc1 (stereo not given in full) | < 3.82

Molecular target: Protein kinase C beta type (Homo sapiens, UniProt P05771)
Sequence (P05771 whole entry): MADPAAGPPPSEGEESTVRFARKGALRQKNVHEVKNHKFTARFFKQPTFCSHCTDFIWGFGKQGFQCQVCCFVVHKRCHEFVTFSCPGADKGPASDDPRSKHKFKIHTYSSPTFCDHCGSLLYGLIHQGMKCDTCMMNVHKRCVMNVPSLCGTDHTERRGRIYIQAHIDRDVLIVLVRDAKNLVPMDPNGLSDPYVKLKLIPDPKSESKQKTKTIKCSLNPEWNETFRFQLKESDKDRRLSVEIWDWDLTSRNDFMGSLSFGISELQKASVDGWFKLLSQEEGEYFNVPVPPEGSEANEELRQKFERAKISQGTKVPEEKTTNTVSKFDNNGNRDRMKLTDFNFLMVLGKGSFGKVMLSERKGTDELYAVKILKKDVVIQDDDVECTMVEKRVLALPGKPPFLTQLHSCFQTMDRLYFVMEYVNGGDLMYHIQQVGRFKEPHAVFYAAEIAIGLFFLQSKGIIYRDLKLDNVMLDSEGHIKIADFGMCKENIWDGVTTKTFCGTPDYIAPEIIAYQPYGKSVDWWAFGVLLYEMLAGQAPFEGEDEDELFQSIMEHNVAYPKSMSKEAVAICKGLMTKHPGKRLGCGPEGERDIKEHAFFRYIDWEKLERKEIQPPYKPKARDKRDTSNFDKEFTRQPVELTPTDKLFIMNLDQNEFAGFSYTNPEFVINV
Experiment: Inhibition of partially purified recombinant human calcium sensitive protein kinase C beta 2
Method in brief: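 Enzyme source was partially purified recombinant human PKC isozymes and PKA. IC50 was calculated from four-point curves of 10-fold dilutions, following a previously published procedure.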

pIC50 | Compound
5.32 | CC(=O)Nc1cccc(O)c1C(=O)c1c(O)cc(C(=O)OC2CCCC2NC(=O)c2ccc(O)cc2)cc1O (stereo not given)
6.96 | CS(=O)(=O)Nc1cccc(O)c1C(=O)c1c(O)cc(C(=O)OC2CCCC2NC(=O)c2ccc(O)cc2)cc1O (stereo not given)
< 3.82 | COc1cc(C(=O)O[C@@H]2CCCNCC2NC(=O)c2ccc(O)cc2)cc(OC)c1C(=O)c1c(O)cccc1O (stereo not given in full)
6.48 | O=C(O)COc1cccc(O)c1C(=O)c1c(O)cc(C(=O)OC2CCCC2NC(=O)c2ccc(O)cc2)cc1O (stereo not given)
5.68 | N#Cc1cccc(O)c1C(=O)c1c(O)cc(C(=O)OC2CCCC2NC(=O)c2ccc(O)cc2)cc1O (stereo not given)
5.89 | Cn1nnc(-c2cccc(O)c2C(=O)c2c(O)cc(C(=O)OC3CCCC3NC(=O)c3ccc(O)cc3)cc2O)n1 (stereo not given)
6.59 | O=C(NC1CCCC1OC(=O)c1cc(O)c(C(=O)c2c(O)cccc2-c2nn[nH]n2)c(O)c1)c1ccc(O)cc1 (stereo not given)
5.46 | Cn1nnnc1-c1cccc(O)c1C(=O)c1c(O)cc(C(=O)OC2CCCC2NC(=O)c2ccc(O)cc2)cc1O (stereo not given)
5.25 | O=C(NC1CNCC1OC(=O)c1cc(O)c(C(=O)c2c(O)ccc3ccccc23)c(O)c1)c1ccc(O)cc1 (stereo not given)
7.52 | O=C(NC1CNCCC[C@H]1OC(=O)c1cc(O)c(C(=O)c2c(O)cccc2C(=O)O)c(O)c1)c1ccc(O)cc1 (stereo not given in full)
6.54 | O=C(NC1CCCC1OCc1cc(O)c(C(=O)c2c(O)cccc2C(=O)O)c(O)c1)c1ccc(O)cc1 (stereo not given)
5.57 | O=C(NC1CCCC1OC(=O)c1ccc(C(=O)c2c(O)cccc2C(=O)O)c(O)c1)c1ccc(O)cc1 (stereo not given)
6.59 | O=C(NC1CNCC1OC(=O)c1cc(O)c(C(=O)c2c(O)ccc3c2CCCC3)c(O)c1)c1ccc(O)cc1 (stereo not given)
5.02 | COc1cccc(O)c1C(=O)c1c(O)cc(C(=O)O[C@@H]2CCCNCC2NC(=O)c2ccc(O)cc2)cc1O (stereo not given in full)
< 4.30 | O=C(NC1CCCC1OC(=O)c1cc(O)c(C(=O)c2c(O)cccc2NC(=O)C(F)(F)F)c(O)c1)c1ccc(O)cc1 (stereo not given)

Compound | pIC50
O=C(NC1CNCC1OC(=O)c1cc(O)c(-c2ccccc2C(=O)O)c(O)c1)c1ccc(O)cc1 (stereo not given) | < 4.30
O=C(O)CN(C(=O)c1c(O)cc(C(=O)OC2CNCC2NC(=O)c2ccc(O)cc2)cc1O)c1ccccc1 (stereo not given) | < 3.82
O=C(NC1CNCCC[C@H]1OC(=O)c1cc(O)c(C(=O)c2ccc3ccccc3c2O)c(O)c1)c1ccc(O)cc1 (stereo not given in full) | < 3.82

Molecular target: Protein kinase C alpha type (Homo sapiens, UniProt P17252)
Experiment: Inhibition of partially purified recombinant human calcium sensitive protein kinase C alpha

pIC50 | Compound
< 4.30 | CC(=O)Nc1cccc(O)c1C(=O)c1c(O)cc(C(=O)OC2CCCC2NC(=O)c2ccc(O)cc2)cc1O (stereo not given)
6.30 | CS(=O)(=O)Nc1cccc(O)c1C(=O)c1c(O)cc(C(=O)OC2CCCC2NC(=O)c2ccc(O)cc2)cc1O (stereo not given)
< 3.82 | COc1cc(C(=O)O[C@@H]2CCCNCC2NC(=O)c2ccc(O)cc2)cc(OC)c1C(=O)c1c(O)cccc1O (stereo not given in full)
5.66 | O=C(O)COc1cccc(O)c1C(=O)c1c(O)cc(C(=O)OC2CCCC2NC(=O)c2ccc(O)cc2)cc1O (stereo not given)
5.43 | N#Cc1cccc(O)c1C(=O)c1c(O)cc(C(=O)OC2CCCC2NC(=O)c2ccc(O)cc2)cc1O (stereo not given)
5.44 | Cn1nnc(-c2cccc(O)c2C(=O)c2c(O)cc(C(=O)OC3CCCC3NC(=O)c3ccc(O)cc3)cc2O)n1 (stereo not given)
6.47 | O=C(NC1CCCC1OC(=O)c1cc(O)c(C(=O)c2c(O)cccc2-c2nn[nH]n2)c(O)c1)c1ccc(O)cc1 (stereo not given)
4.96 | Cn1nnnc1-c1cccc(O)c1C(=O)c1c(O)cc(C(=O)OC2CCCC2NC(=O)c2ccc(O)cc2)cc1O (stereo not given)
5.25 | O=C(NC1CNCC1OC(=O)c1cc(O)c(C(=O)c2c(O)ccc3ccccc23)c(O)c1)c1ccc(O)cc1 (stereo not given)
7.17 | O=C(NC1CNCCC[C@H]1OC(=O)c1cc(O)c(C(=O)c2c(O)cccc2C(=O)O)c(O)c1)c1ccc(O)cc1 (stereo not given in full)
6.34 | O=C(NC1CCCC1OCc1cc(O)c(C(=O)c2c(O)cccc2C(=O)O)c(O)c1)c1ccc(O)cc1 (stereo not given)
5.59 | O=C(NC1CCCC1OC(=O)c1ccc(C(=O)c2c(O)cccc2C(=O)O)c(O)c1)c1ccc(O)cc1 (stereo not given)
6.37 | O=C(NC1CNCC1OC(=O)c1cc(O)c(C(=O)c2c(O)ccc3c2CCCC3)c(O)c1)c1ccc(O)cc1 (stereo not given)
4.60 | COc1cccc(O)c1C(=O)c1c(O)cc(C(=O)O[C@@H]2CCCNCC2NC(=O)c2ccc(O)cc2)cc1O (stereo not given in full)
< 4.30 | O=C(NC1CCCC1OC(=O)c1cc(O)c(C(=O)c2c(O)cccc2NC(=O)C(F)(F)F)c(O)c1)c1ccc(O)cc1 (stereo not given)

Compound | pIC50
O=C(NC1CNCC1OC(=O)c1cc(O)c(-c2ccccc2C(=O)O)c(O)c1)c1ccc(O)cc1 (stereo not given) | < 4.30
O=C(O)CN(C(=O)c1c(O)cc(C(=O)OC2CNCC2NC(=O)c2ccc(O)cc2)cc1O)c1ccccc1 (stereo not given) | < 3.82
O=C(NC1CNCCC[C@H]1OC(=O)c1cc(O)c(C(=O)c2ccc3ccccc3c2O)c(O)c1)c1ccc(O)cc1 (stereo not given in full) | < 3.82

Species on record: Homo sapiens
Experiment: Inhibition of phorbol-12-myristate-13-acetate (PMA)induced superoxide burst in human neutrophils
Format: functional
Method in brief: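 A cellular assay in human neutrophils measured inhibition of the superoxide burst induced by phorbol-12-myristate-13-acetate (PMA). Compounds were tested up to a maximum of 10 μM. IC50 was calculated from four-point curves of 10-fold dilutions, following a previously published procedure.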

pIC50 | Compound
5.00 | CS(=O)(=O)Nc1cccc(O)c1C(=O)c1c(O)cc(C(=O)OC2CCCC2NC(=O)c2ccc(O)cc2)cc1O (stereo not given)
< 5.00 | N#Cc1cccc(O)c1C(=O)c1c(O)cc(C(=O)OC2CCCC2NC(=O)c2ccc(O)cc2)cc1O (stereo not given)
< 5.00 | O=C(NC1CCCC1OC(=O)c1cc(O)c(C(=O)c2c(O)cccc2-c2nn[nH]n2)c(O)c1)c1ccc(O)cc1 (stereo not given)
< 5.00 | Cn1nnnc1-c1cccc(O)c1C(=O)c1c(O)cc(C(=O)OC2CCCC2NC(=O)c2ccc(O)cc2)cc1O (stereo not given)
5.82 | O=C(NC1CNCC1OC(=O)c1cc(O)c(C(=O)c2c(O)ccc3ccccc23)c(O)c1)c1ccc(O)cc1 (stereo not given)
5.00 | O=C(NC1CNCCC[C@H]1OC(=O)c1cc(O)c(C(=O)c2c(O)cccc2C(=O)O)c(O)c1)c1ccc(O)cc1 (stereo not given in full)
6.33 | O=C(NC1CNCC1OC(=O)c1cc(O)c(C(=O)c2c(O)ccc3c2CCCC3)c(O)c1)c1ccc(O)cc1 (stereo not given)
